According to publication PMC4785611 (British Journal of Haematology, 2016):
“Also recorded” adds a separate entry of the source.

Columns and labels:
[1] = test system: Japanese patients with relapsed and/or refractory multiple myeloma; assay: Phase 1/2 study ONO-7057-01: adverse events; format: in vivo, human
In short: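 Safety set was all patients given ≥1 IV dose (10 min; Days 1, 2, 8, 9, 15, 16 of 28-day cycles). Pre-medication was 4 mg oral or IV dexamethasone, with hydration in Cycle 1. Cycle 1 also had prophylactic antibiotics, plus acyclovir if herpes history. Patients with Grade ≥3 or painful Grade 2 PN or prior ILD were excluded. AEs were graded by NCI-CTCAE v4.0 through Cycle 6, with later cycles included.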

[2] = test system: Japanese patients with relapsed and/or refractory multiple myeloma; assay: Phase 1 dose escalation: dose-limiting toxicity in Cycle 1; format: in vivo, human; settings: for Dose-limiting toxicity (DLT): Cycle 1
In short: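 Test compound was given IV over 10 min on Days 1, 2, 8, 9, 15 and 16 of 28-day cycles. The 20/27 arm received 20 mg/m2 on Days 1–2 of Cycle 1 and 27 mg/m2 from Day 8. Three or six patients per cohort: 1/3 DLT added three patients. At 2/3 or 3/6, the prior level became the recommended dose. No G-CSF was allowed during Cycle 1 evaluation.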

[3] = test system: patients with multiple myeloma; settings: of 526 patients; ref Siegel et al, 2013; cited from earlier work

CC(C)C[C@H](NC(=O)[C@H](CCc1ccccc1)NC(=O)CN1CCOCC1)C(=O)N[C@@H](Cc1ccccc1)C(=O)N[C@@H](CC(C)C)C(=O)[C@@]1(C)CO1 [carfilzomib]
Peripheral neuropathy under study treatment, preferred terminology (Grade) ([1]; Patient No. 1, 20 mg/m^2, baseline PN Grade 1, worst PN Grade before the study 3): Peripheral neuropathy (2)
Interstitial lung disease (ILD) ([1]; Total, N = 50): No ILD was observed
AEs leading to death ([1]; during administration period or within 30 days after final administration): No AEs led to death
New PN in patients who had never experienced PN before enrolment ([1]; five patients without PN history): no new cases of PN occurred and did not develop PN and none
Patients with PN at baseline in whom carfilzomib exacerbated PN ([1]; of 35 patients with PN at baseline): three
Patients believed to have infections leading to treatment interruption (pneumonia, fever) ([1]; of the 24 patients whose treatment was interrupted): three
Patients with treatment interrupted because of neutropenia ([1]; of the 24 patients whose treatment was interrupted, seven events): five
Dose-limiting toxicity (DLT) ([2]; 15 mg/m^2 cohort, four patients (one not evaluable)): no DLT was observed
Dose-limiting toxicity (DLT) ([2]; 20/27 mg/m^2 cohort, seven patients (one not evaluable)): no DLT was observed
Maximum tolerated dose (MTD) ([2]; doses 15, 20 and 20/27 mg/m^2): did not reach the maximum tolerated dose; also recorded: did not reach the MTD
PN Grade ≥3, patients, integrated analysis [3]: seven
